In assay [1] the target is Sodium-dependent dopamine transporter (Rattus norvegicus, UniProt P23977). Type of assay: cell membranes, Sprague-Dawley, Brain, Membrane.
The target in assay [2] is Transporter (Rattus norvegicus) (UniProt Q63380). Nature of the assay: Displacement of [3H]nisoxetine from NET in Sprague-Dawley rat brain membranes at 10 uM. The settings on record: Membrane. The format is cell membranes. Background: In a radioligand displacement assay an active substance lowers the binding of a labelled ligand.
For assay [3], the target named is Sodium-dependent serotonin transporter (Rattus norvegicus) (UniProt P31652). Nature of the assay: Displacement of [3H]citalopram from SERT in Sprague-Dawley rat brain membranes at 10 uM. The format is cell membranes. The note with it: Membrane.
Assay [4] concerns the target Sodium-dependent serotonin transporter (Rattus norvegicus, UniProt P31652). The experiment in a line: Displacement of [3H]citalopram from SERT in Sprague-Dawley rat brain membranes. The format is cell membranes, Membrane.
Another assay deals with Transporter (Rattus norvegicus, UniProt Q63380). Nature of the assay: Displacement of [3H]nisoxetine from NET in Sprague-Dawley rat brain membranes. Type of assay: cell membranes, Membrane.
The next assay concerns Mus musculus. Nature of the assay: Increase in horizontal locomotor activity in mouse measured after 30 mins post 4 hrs drug administration. The format is functional, organism-based. The method, boiled down:
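Mice; horizontal locomotor activity counts per min recorded over the first 30 min of each of the 4 h after drug injection. Several doses (mg/kg) were tested to give dose-effect curves. Each point is the average of six mice.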

For assay [5], the target named is Sodium-dependent dopamine transporter (Rattus norvegicus) (UniProt P23977). The experiment in a line: Inhibition of [3H]dopamine uptake at DAT in Sprague-Dawley rat brain membranes at 10 uM. The format is cell membranes. The settings on record: Membrane.

Activity calls are given as the source filed them. The rule behind the calls is not given here.

Chain of Sodium-dependent serotonin transporter (Rattus norvegicus) (P31652 whole entry): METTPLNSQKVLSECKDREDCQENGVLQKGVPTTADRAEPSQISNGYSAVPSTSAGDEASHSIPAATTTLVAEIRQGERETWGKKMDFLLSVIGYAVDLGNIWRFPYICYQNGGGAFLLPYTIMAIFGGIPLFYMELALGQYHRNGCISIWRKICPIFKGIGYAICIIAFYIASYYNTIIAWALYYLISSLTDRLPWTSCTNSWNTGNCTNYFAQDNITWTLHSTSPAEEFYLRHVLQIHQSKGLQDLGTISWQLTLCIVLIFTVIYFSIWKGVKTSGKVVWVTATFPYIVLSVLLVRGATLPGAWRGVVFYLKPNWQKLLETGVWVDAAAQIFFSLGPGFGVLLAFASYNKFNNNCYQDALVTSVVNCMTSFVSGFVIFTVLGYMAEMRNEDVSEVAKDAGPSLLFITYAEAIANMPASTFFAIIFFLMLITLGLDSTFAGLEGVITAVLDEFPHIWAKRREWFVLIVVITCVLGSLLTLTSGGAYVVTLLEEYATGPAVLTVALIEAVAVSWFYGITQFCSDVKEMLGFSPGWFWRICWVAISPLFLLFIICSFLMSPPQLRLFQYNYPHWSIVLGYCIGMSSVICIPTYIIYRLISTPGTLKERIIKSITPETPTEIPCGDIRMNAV
Chain of Sodium-dependent serotonin transporter (P31652 whole entry): as above
Chain of Transporter (Q63380 whole entry): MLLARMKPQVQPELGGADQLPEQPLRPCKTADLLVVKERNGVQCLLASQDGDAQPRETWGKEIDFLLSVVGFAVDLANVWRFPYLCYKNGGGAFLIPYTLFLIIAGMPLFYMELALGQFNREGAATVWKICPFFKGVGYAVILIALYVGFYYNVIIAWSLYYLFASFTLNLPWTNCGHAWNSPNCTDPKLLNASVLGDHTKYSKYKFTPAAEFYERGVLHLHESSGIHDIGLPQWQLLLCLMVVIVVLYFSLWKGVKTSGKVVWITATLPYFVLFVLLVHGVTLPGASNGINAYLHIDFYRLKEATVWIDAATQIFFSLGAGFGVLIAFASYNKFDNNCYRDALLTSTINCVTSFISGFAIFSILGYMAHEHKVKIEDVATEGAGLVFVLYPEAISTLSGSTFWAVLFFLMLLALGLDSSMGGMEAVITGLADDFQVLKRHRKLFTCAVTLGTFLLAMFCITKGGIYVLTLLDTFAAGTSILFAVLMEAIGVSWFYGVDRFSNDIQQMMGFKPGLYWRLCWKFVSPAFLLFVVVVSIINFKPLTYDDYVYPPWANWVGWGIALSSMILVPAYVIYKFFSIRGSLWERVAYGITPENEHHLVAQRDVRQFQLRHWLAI
Chain of Transporter (Rattus norvegicus) (Q63380 as listed by the source): as the sequence (Q63380 whole entry) above
Chain of Sodium-dependent dopamine transporter (Rattus norvegicus) (P23977 whole entry): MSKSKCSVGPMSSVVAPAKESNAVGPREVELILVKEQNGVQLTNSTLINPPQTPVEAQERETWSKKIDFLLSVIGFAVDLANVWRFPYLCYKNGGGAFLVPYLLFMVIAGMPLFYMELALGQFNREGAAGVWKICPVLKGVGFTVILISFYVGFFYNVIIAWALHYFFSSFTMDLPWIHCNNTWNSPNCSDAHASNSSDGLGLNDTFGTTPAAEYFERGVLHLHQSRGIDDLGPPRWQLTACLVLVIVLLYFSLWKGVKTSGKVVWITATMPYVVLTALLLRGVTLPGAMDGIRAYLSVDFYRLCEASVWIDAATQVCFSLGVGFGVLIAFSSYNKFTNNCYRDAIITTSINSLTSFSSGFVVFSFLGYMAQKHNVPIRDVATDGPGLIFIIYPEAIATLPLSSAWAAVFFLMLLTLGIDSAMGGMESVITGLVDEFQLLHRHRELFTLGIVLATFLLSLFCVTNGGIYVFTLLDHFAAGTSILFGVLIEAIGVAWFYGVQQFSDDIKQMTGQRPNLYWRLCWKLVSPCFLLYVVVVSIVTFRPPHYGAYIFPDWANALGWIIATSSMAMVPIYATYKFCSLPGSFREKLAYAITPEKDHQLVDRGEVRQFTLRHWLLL
Chain of Sodium-dependent dopamine transporter (P23977 whole entry): as above

As to `NC(=O)CSC(c1ccc(F)cc1)c1ccc(F)cc1`, in assay [1], the affinity corresponds to a Ki of 1.57 µM. In addition, the inhibition result in assay [2] and in assay [3] was “inactive” throughout.
In the case of `NC(=O)CSC(c1ccc(Cl)cc1)c1ccc(Cl)cc1`, the results for the Ki in assay [1] and in assay [4] were 2.23 µM and 12.7 µM, respectively.
`NC(=O)CSC(c1ccc(Br)cc1)c1ccc(Br)cc1`: the Ki – broadly, a dissociation constant, usually derived from enzyme kinetics or from competition with a known ligand – came out at 1.93 µM in assay [1], 77.7 µM at Transporter and 2.2 µM in assay [4].
For `CN(C)C(=O)CSC(c1ccccc1)c1ccccc1`, the Ki in assay [1] was found to be 16.5 µM. For the same molecule, the inhibition entry in assay [2] and in assay [3] was “inactive” throughout.
For the molecule `CN(C)C(=O)CSC(c1ccc(F)cc1)c1ccc(F)cc1`, the inhibitory constant (Ki) in assay [1] came out at 9.51 µM; in assay [4] it was 25.9 µM. Besides, the inhibition result in assay [2] is “inactive”.
As for `CN(C)C(=O)CSC(c1ccc(Cl)cc1)c1ccc(Cl)cc1`, the Ki in assay [1] worked out at 4.51 µM; at Transporter it was 42.5 µM; in assay [4] it was 5.98 µM.
For `CN(C)C(=O)CSC(c1ccc(Br)cc1)c1ccc(Br)cc1` the same measures were 2.45 µM, 19.2 µM and 3.21 µM.
With `NC(=O)C[S@+]([O-])C(c1ccccc1)c1ccccc1`, the inhibition entry in assay [2] and in assay [3] was “inactive” each time. The Activity entry in the assay with Mus musculus was “Dose-dependent effect”.
For the molecule `NC(=O)C[S@@+]([O-])C(c1ccccc1)c1ccccc1`, the inhibition result in assay [2] and in assay [3] was “inactive” in each case. For the same molecule, in the assay on Mus musculus, the Activity result was “Dose-dependent effect”.
With `NC(=O)C[S+]([O-])C(c1ccc(F)cc1)c1ccc(F)cc1` (racemic), the affinity in assay [1], expressed as Ki, was 2.19 µM. Besides, the inhibition result in assay [2] and in assay [3] was “inactive” in each case.
With `NC(=O)C[S+]([O-])C(c1ccc(Cl)cc1)c1ccc(Cl)cc1` (racemic), the inhibition entry in assay [2] was “inactive”. The same molecule displayed a Ki in assay [4] of 39 µM. For the same molecule, in the assay with Mus musculus, the Activity entry is “Dose-dependent effect”.
As for `NC(=O)C[S+]([O-])C(c1ccc(Br)cc1)c1ccc(Br)cc1` (racemic), the Ki in assay [1] came out at 0.6 µM; in assay [4] it was 10.6 µM. Besides, the inhibition entry in assay [2] was “inactive”.
For `CN(C)C(=O)C[S+]([O-])C(c1ccc(F)cc1)c1ccc(F)cc1` (racemic), the inhibition result in assay [2] and in assay [5] was “inactive” in each case. The same molecule displayed a Ki in assay [4] of 16.2 µM.
Take `CN(C)C(=O)C[S+]([O-])C(c1ccc(Cl)cc1)c1ccc(Cl)cc1` (racemic): the Ki in assay [1] was found to be 34.6 µM; in assay [4], 22.3 µM. Also, in assay [2], the inhibition result was “inactive”.
`CN(C)C(=O)C[S+]([O-])C(c1ccc(Br)cc1)c1ccc(Br)cc1` (racemic): the results for the Ki in assay [1] and in assay [4] were 21.3 µM and 14.2 µM, respectively. Also, the inhibition result in assay [2] is “inactive”.
In the case of `CNC(=O)C[S+]([O-])C(c1ccc(Cl)cc1)c1ccc(Cl)cc1` (racemic), affinity in assay [1] was put at a Ki of 2.44 µM. Also, the inhibition result in assay [2] and in assay [3] was “inactive” each time.
`CNC(=O)C[S+]([O-])C(c1ccc(Br)cc1)c1ccc(Br)cc1` (racemic): the Ki in assay [1] is 1.65 µM; in assay [4], 33.2 µM. Moreover, the inhibition entry in assay [2] was “inactive”.
In turn, `O=C(C[S+]([O-])C(c1ccccc1)c1ccccc1)NCCCc1ccccc1` (racemic) came in with a Ki in assay [1] of 2.66 µM. For the same molecule, the inhibition entry in assay [2] and in assay [3] was “inactive” throughout.
Take `CN(C)CC[S+]([O-])C(c1ccccc1)c1ccccc1` (racemic): the inhibition result in assay [2] and in assay [5] was “inactive” in each case. The molecule also came in with a Ki in assay [4] of 45.8 µM.
As to `CN(C)CC[S+]([O-])C(c1ccc(Cl)cc1)c1ccc(Cl)cc1` (racemic), the Ki was determined as 2.89 µM in assay [1], 36.2 µM on Transporter and 0.406 µM in assay [4].
Consider `CN(C)C(=O)C[S+]([O-])C(c1ccccc1)c1ccccc1` (racemic), for which the inhibition entry in assay [2], in assay [3] and in assay [5] was “inactive” in each case.
Regarding `NC(=O)C[S+]([O-])C(c1ccccc1)c1ccccc1` (racemic), the inhibition result in assay [2] and in assay [3] was “inactive” each time. Further, the Activity result with Mus musculus is “Dose-dependent effect”.
As to `[O-][S+](CCN1CCOCC1)C(c1ccccc1)c1ccccc1` (racemic), the inhibition result in assay [2], in assay [3] and in assay [5] was “inactive” throughout.

The values above are taken from ChEMBL document CHEMBL1671828 (ACS Med Chem Lett, 2011).
